Consider 29 compounds from ChEMBL document CHEMBL2346635, “6-Oxo and 6-thio purine analogs as antimycobacterial agents” (Bioorg Med Chem, 2013).

As a reminder, the MIC90 is an inhibitory concentration at the 90% level, which refers to growth in some studies and to a panel of isolates in others. One may read the MIC99 as an inhibitory concentration at the 99% level, which refers to growth in some studies and to a panel of isolates in others. By inhibition is commonly meant the relative decrease from the control value, in per cent.

The structures appear in SMILES notation. In brackets after ≈: the same amount, converted by molar mass. Activity calls are given as the source filed them. The calls are words filed in the database; no cut-off is given here. Bounds are passed on as bounds.

Assay type in all cases: functional
Assay [1] concerns Mycobacterium tuberculosis. Put plainly: Antimycobacterial activity against Mycobacterium tuberculosis H37Rv ATCC 27294 assessed as growth inhibition by radiometric BACTEC assay.
Assay [2] relates to Mycobacterium tuberculosis. Put plainly: Antimycobacterial activity against Mycobacterium tuberculosis H37Ra ATCC 25177 assessed as growth inhibition by Alamar blue microdilution broth assay. The essentials:
(§1)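 Alamar blue colorimetric microdilution in Middlebrook 7H9 broth with 0.2% glycerol and ADC enrichment. Primary screen at 1.28 and 12.8 µg/mL. Actives (≤12.8 µg/mL) retested in two-fold dilutions. MIC99 is the lowest concentration giving complete growth inhibition.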

In assay [3] the test system is Mycobacterium tuberculosis. Put plainly: Antimycobacterial activity against Mycobacterium tuberculosis H37Rv ATCC 27294 assessed as growth inhibition at 6.25 ug/ml by radiometric BACTEC assay. The essentials: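 Primary screen at a single 6.25 µg/mL in radiometric BACTEC 12B medium. Value is percent growth inhibition.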
Assay [4] deals with Mycobacterium avium. The assay can be described thus: Antimycobacterial activity against Mycobacterium avium Nj211 assessed as growth inhibition by Alamar blue microdilution broth assay. The essentials: as §1
Background: Resazurin is reduced to fluorescent resorufin, in cell work by metabolically active cells.

Turning to `CCCCCCCCCCOc1nc(N)nc2c1ncn2CC(=O)OCC`, in assay [1], the MIC90 was above 6.25 µg/mL. The MIC99 in assay [2] and in assay [4] was above 12.8 µg/mL each time. Moreover, in assay [3], the inhibition at 6.25 µg/mL is 14%.

Consider `CCCCCCCCCCSc1nc(N)nc2c1ncn2CC(=O)N[C@@H](CO)C(=O)OC`, for which the MIC90 in assay [1] is above 6.25 µg/mL. For the same compound, the MIC99 in assay [2] and in assay [4] was above 12.8 µg/mL each time. The inhibition at 6.25 µg/mL in assay [3] stood at 5%.

Take `Nc1nc(Cl)c2ncn(CC(=O)O)c2n1`: the inhibition entry in assay [3] was “inactive”.

Consider `CCCCCCCCCCOc1nc(N)nc2c1ncn2CC(=O)N[C@@H](Cc1ccccc1)C(=O)OC`, for which the inhibition result in assay [3] is “inactive”.

`Clc1ccc(Oc2ncnc3[nH]cnc23)cc1`: the inhibition entry in assay [3] was “inactive”.

For the compound `CCCCCCCCCCOc1nc(N)nc2[nH]cnc12`, the MIC90 in assay [1] worked out at 3.13 µg/mL (≈ 10.7 µM). The MIC99 in assay [2] and in assay [4] was above 12.8 µg/mL throughout. For the same compound, the inhibition at 6.25 µg/mL in assay [3] turned out to be 91%.

On to `CCCCCCCCCCSc1nc(NC(C)=O)nc2[nH]cnc12`, for which, in assay [1], the MIC90 is above 6.25 µg/mL. The MIC99 in assay [2] and in assay [4] was above 12.8 µg/mL throughout. Moreover, the inhibition at 6.25 µg/mL in assay [3] was found to be 35%.

`CCCCCCCCCCOc1nc(Cl)nc2[nH]cnc12`: in assay [1], the MIC90 was above 6.25 µg/mL. The MIC99 in assay [2] and in assay [4] was above 12.8 µg/mL each time. Besides, in assay [3], the inhibition at 6.25 µg/mL was found to be 55%.

With `CCCCCCCCCCOc1nc(N)nc2c1ncn2CC(=O)O`, in assay [3], the inhibition entry was “inactive”.

`CCCCCCCCCCSc1ncnc2c1ncn2CCCC`: the MIC90 in assay [1] worked out at 6.25 µg/mL (≈ 17.9 µM). For the same compound, the MIC99 in assay [2] and in assay [4] was above 12.8 µg/mL throughout. Also, in assay [3], the inhibition at 6.25 µg/mL was 98%.

As to `Nc1nc(Oc2ccc(Cl)cc2)c2nc[nH]c2n1`, the MIC90 in assay [1] was above 6.25 µg/mL. Further, the MIC99 in assay [2] and in assay [4] was above 12.8 µg/mL throughout. Besides, the inhibition at 6.25 µg/mL in assay [3] was determined as 20%.

Turning to `Cc1ccc(Oc2nc(Cl)nc3[nH]cnc23)cc1`, the inhibition entry in assay [3] is “inactive”.

Regarding `Nc1nc(OCC2CCCCC2)c2nc[nH]c2n1`, the MIC90 in assay [1] was above 6.25 µg/mL. Moreover, the MIC99 in assay [2] and in assay [4] was above 12.8 µg/mL in each case. Moreover, the inhibition at 6.25 µg/mL in assay [3] was found to be 93%.

Turning to `CCCCCCCCCCSc1nc(CC)nc2[nH]cnc12`, the MIC90 in assay [1] was above 6.25 µg/mL. For the same compound, the MIC99 in assay [2] and in assay [4] was above 12.8 µg/mL each time. Moreover, the inhibition at 6.25 µg/mL in assay [3] stood at 84%.

For the compound `CCCCCCCCCCSc1nc(N)nc2c1ncn2CC(=O)N[C@H](CO)C(=O)OC`, the inhibition result in assay [3] was “inactive”.

Regarding `CCCCCCCCCCOc1nc(N)nc2c1ncn2CC(=O)N[C@@H](Cc1ccccc1)C(=O)OCC`, the inhibition result in assay [3] was “inactive”.

For the compound `Cc1ccc(Oc2nc(N)nc3[nH]cnc23)cc1`, in assay [3], the inhibition result is “inactive”.

Turning to `CCCCCCCCCCSc1nc(N)nc2c1ncn2CC(=O)N[C@H](Cc1ccccc1)C(=O)OC`, the inhibition entry in assay [3] is “inactive”.

As for `Nc1nc(Oc2ccccc2)c2[nH]cnc2n1`, the inhibition result in assay [3] is “inactive”.

For `Cc1cccc(Oc2nc(Cl)nc3[nH]cnc23)c1`, the inhibition result in assay [3] is “inactive”.

`CCCCCCCCCCSc1nc(SCCCCCCCCCC)c2ncn(COCCO)c2n1`: the inhibition result in assay [3] was “inactive”.

With `CCCCCCCCCCSc1nc(N)nc2c1ncn2CC(=O)O`, in assay [3], the inhibition result is “inactive”.

Turning to `Cc1cccc(Oc2nc(N)nc3[nH]cnc23)c1`, the inhibition result in assay [3] was “inactive”.

As for `Nc1nc(OCc2ccccc2)c2nc[nH]c2n1`, in assay [3], the inhibition entry is “inactive”.

In the case of `CCCCCCCCCCSc1nc(N)nc2c1ncn2CC(=O)N[C@@H](C)C(=O)OC`, in assay [3], the inhibition entry is “inactive”.

Take `Clc1nc(OCC2CCCCC2)c2[nH]cnc2n1`: the inhibition result in assay [3] was “inactive”.

`CCCCCCCCCCSc1nc(N)nc2c1ncn2CC(=O)N[C@@H](Cc1ccccc1)C(=O)OC`: the inhibition result in assay [3] was “inactive”.

Consider `CCCCCCCCCCSc1nc(N)nc2c1ncn2CC(=O)N[C@@H](CO)C(=O)OCC`, for which the inhibition entry in assay [3] is “inactive”.

For the compound `CCCCCCCCCCOc1nc(N)nc2c1ncn2CC(=O)N[C@@H](C)C(=O)OC`, the inhibition result in assay [3] is “inactive”.
